# Measured values from ChEMBL document CHEMBL3813647, “Discovery of an Orally Active and Liver-Targeted Prodrug of 5-Fluoro-2'-Deoxyuridine for the Treatment of Hepatocellular Carcinoma” (J Med Chem, 2016).
# Key:
# [1] = tested on: Liver; assay: Cmax in Sprague-Dawley rat liver assessed as 5-FU formation at 52.17 mg/kg administered through oral gavage measured up to 24 hrs by HPLC-MS/MS analysis; format: ADME, organism-based; design: dose 52.17 mg/kg, route oral; details: in vivo
# Procedure, shortened: (§1)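 Male Sprague-Dawley rats (220 ± 20 g), single gavage of 0.096 mmol/kg. FDUR was dosed in H2O; the prodrugs were dosed in 20% hydroxypropyl-β-cyclodextrin. n = 3 per time point, sampled at 0.25–24 h. Plasma (EDTA-K2, cardiac puncture) and freeze-clamped liver were homogenized in 20 mM EDTA-K2/70% MeOH. Analytes measured by HPLC-MS/MS in ESI negative mode.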
# [2] = Cytotoxicity against human SMMC7721 cells assessed as reduction in cell viability after 72 hrs by MTT assay; format: functional, cell-based; details: SMMC-7721, 72 h
# Procedure, shortened: (§2)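 Cells in RPMI-1640 with 10% FBS, seeded at 4 × 10³ per well and attached for 24 h. Compound (DMSO ≤0.5% final) added for 72 h at 37 °C, 5% CO2. Viability read by MTT. IC50 set against 0.5% DMSO-treated cells taken as 100% viable. Mean of two independent experiments, each run in triplicate.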
# [3] = tested on: Mus musculus; assay: Toxicity in KM mouse assessed as damage to kidney at 2 to 3 g/kg, administered through oral gavage after 15 days; details: in vivo, 360 h
# [4] = tested on: Mus musculus; assay: Toxicity in KM mouse assessed as damage to heart at 2 to 3 g/kg, administered through oral gavage after 15 days; details: in vivo, 360 h
# [5] = Cytotoxicity against human LO2 cells assessed as reduction in cell viability after 72 hrs by MTT assay; format: cell-based; details: L02, 72 h; procedure, shortened: as §2
# [6] = tested on: Mus musculus; assay: Toxicity in KM mouse implanted with mouse H22 cells assessed as body weight level at 65 mg/kg administered daily through oral gavage after 8 days (reference value: 21.7 to 22.3 g); format: organism-based; details: in vivo, 192 h
# [7] = tested on: Liver; assay: Cmax in Sprague-Dawley rat liver assessed as FDUR formation at 52.17 mg/kg administered through oral gavage measured up to 24 hrs by HPLC-MS/MS analysis; format: ADME, organism-based; design: dose 52.17 mg/kg, route oral; details: in vivo; procedure, shortened: as §1
# [8] = tested on: Liver; assay: (§3) Drug metabolism in Sprague-Dawley rat liver S9 fraction assessed as (S)-2-((R)-(((2R,3S,5R)-5-(5-fluoro-2,4-dioxo-3,4-dihydropyrimidin-1(2H)-yl)-3-hydroxytetrahydrofuran-2-yl)methoxy)(2-methylbenzyloxy)phosphorylamino)propanoate formation at 20 ug/mL after 20 mins by HPLC-MS/MS analysis; format: ADME, subcellular; details: s9, 20 min, TDE = time-dependent effect
# Procedure, shortened: (§4)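 Rat liver S9 (10 mg/mL) incubated with compound at 20 μg/mL. Parent, intermediate A and FdUMP followed over time by HPLC-MS/MS. Negative control run without NADPH.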
# [9] = tested on: H22; assay: Antitumor activity against mouse H22 cells implanted in KM mouse assessed as tumor growth inhibition at 260 mg/kg administered daily through oral gavage after 8 days; format: functional; details: 192 h
# Procedure, shortened: (§5)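 Syngeneic H22 hepatoma: 2 × 10⁶ cells injected s.c. in the axilla (0.9% saline) of female KM mice, n = 10 per group. From day 2, daily oral gavage for 8 days. Test agent given in 35% PEG400; sorafenib suspended in 0.5% CMC-Na. Tumor weight taken on day 8; inhibition rate calculated versus the vehicle group.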
# [10] = tested on: Liver; assay: AUC (infinity) in Sprague-Dawley rat liver assessed as FdUMP formation at 52.17 mg/kg administered through oral gavage measured up to 24 hrs by HPLC-MS/MS analysis; format: ADME, organism-based; design: dose 52.17 mg/kg, route oral, time infinity; details: in vivo; procedure, shortened: as §1
# [11] = tested on: Mus musculus; assay: Toxicity in KM mouse assessed as damage to spleen at 2 to 3 g/kg, administered through oral gavage after 15 days; details: in vivo, 360 h
# [12] = Ratio of FDUR AUC (infinity) in Sprague-Dawley rat liver to FDUR AUC (infinity) in Sprague-Dawley rat plasma at 52.17 mg/kg administered through oral gavage; format: ADME, organism-based; details: other tissue
# [13] = tested on: Mus musculus; assay: Toxicity in KM mouse implanted with mouse H22 cells assessed as body weight level at 260 mg/kg administered daily through oral gavage after 8 days (reference value: 21.7 to 22.3 g); format: organism-based; details: in vivo, 192 h
# [14] = tested on: Liver; assay: Cmax in Sprague-Dawley rat liver assessed as FdUMP formation at 52.17 mg/kg administered through oral gavage measured up to 24 hrs by HPLC-MS/MS analysis; format: ADME, organism-based; design: dose 52.17 mg/kg, route oral; details: in vivo; procedure, shortened: as §1
# [15] = tested on: H22; assay: Antitumor activity against mouse H22 cells implanted in KM mouse assessed as tumor growth inhibition at 65 mg/kg administered daily through oral gavage after 8 days; format: functional; details: 192 h; procedure, shortened: as §5
# [16] = tested on: Liver; assay: Drug metabolism in Sprague-Dawley rat liver S9 fraction assessed as FdUMP formation at 20 ug/mL preincubated for 5 mins followed by NADPH addition measured at 20 mins by HPLC-MS/MS analysis; format: ADME, subcellular; details: s9, 20 min; procedure, shortened: as §4
# [17] = Half life in dog plasma by HPLC-MS/MS analysis; format: ADME, cell-free, Canis lupus familiaris
# Procedure, shortened: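 Compound at 1 μg/mL final in dog or human plasma, 37 °C. Sampled at 0–24 h and quenched with ice-cold MeOH containing internal standard. Parent measured by LC-MS/MS in ESI negative mode; t1/2 calculated from percent remaining versus 0 h.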
# [18] = tested on: Liver; assay: (§6) AUC (infinity) in Sprague-Dawley rat liver assessed as (S)-2-((R)-(((2R,3S,5R)-5-(5-fluoro-2,4-dioxo-3,4-dihydropyrimidin-1(2H)-yl)-3-hydroxytetrahydrofuran-2-yl)methoxy)(2-methylbenzyloxy)phosphorylamino)propanoate formation at 52.17 mg/kg administered through oral gavage measured up to 24 hrs by HPLC-MS/MS analysis; format: ADME, organism-based; design: dose 52.17 mg/kg, route oral, time infinity; details: in vivo; procedure, shortened: as §1
# [19] = tested on: Plasma; assay: AUC (infinity) in Sprague-Dawley rat plasma assessed as FDUR formation at 52.17 mg/kg administered through oral gavage measured up to 24 hrs by HPLC-MS/MS analysis; format: ADME, organism-based; design: dose 52.17 mg/kg, time infinity, route oral; details: in vivo; procedure, shortened: as §1
# [20] = tested on: Mus musculus; assay: Toxicity in KM mouse assessed as damage to lung at 2 to 3 g/kg, administered through oral gavage after 15 days; details: in vivo, 360 h
# [21] = tested on: Liver; assay: as §3, with “analysis in absence of NADPH” for “analysis”; format: ADME; details: s9, 20 min; procedure, shortened: as §4
# [22] = tested on: Plasma; assay: as §6, with “plasma” for “liver”; format: ADME, organism-based; design: dose 52.17 mg/kg, time infinity, route oral; details: in vivo; procedure, shortened: as §1
# [23] = tested on: Plasma; assay: Cmax in Sprague-Dawley rat plasma assessed as (S)-2-((R)-(((2R,3S,5R)-5-(5-fluoro-2,4-dioxo-3,4-dihydropyrimidin-1(2H)-yl)-3-hydroxytetrahydrofuran-2-yl)methoxy)(2-methylbenzyloxy)phosphorylamino) propanoate formation at 52.17 mg/kg administered through oral gavage measured up to 24 hrs by HPLC-MS/MS analysis; format: ADME, organism-based; design: dose 52.17 mg/kg, route oral; details: in vivo; procedure, shortened: as §1
# [24] = tested on: H22; assay: Antitumor activity against mouse H22 cells implanted in KM mouse assessed as tumor growth inhibition at 130 mg/kg administered daily through oral gavage after 8 days; format: functional; details: 192 h; procedure, shortened: as §5
smiles,measurement,setting,value
Cc1ccccc1CO[P@](=O)(N[C@@H](C)C(=O)OC(C)C)OC[C@H]1O[C@@H](n2cc(F)c(=O)[nH]c2=O)C[C@@H]1O,Cmax,[1],139 ng/g
same,IC50,[2],250 µM
same,Activity,[3],Non-toxic
same,Activity,[4],Non-toxic
same,IC50,[5],412 µM
same,Activity,[6],25.9 g
same,Cmax,[7],747 ng/g
same,Drug metabolism,[8],tde
same,inhibition in vivo at 260 mg/kg,[9],72.5%
same,AUC,[10],543 ng·h/g
same,Activity,[11],Non-toxic
same,Ratio AUC,[12],59.3
same,Activity,[13],22.3 g
same,Cmax,[14],340 ng/g
same,inhibition in vivo at 65 mg/kg,[15],44.2%
same,Drug metabolism,[16],metabolite_detected
same,half-life,[17],> 24 h
same,AUC,[18],5509 ng·h/g
same,AUC,[19],26 ng·h/mL
same,Activity,[20],Non-toxic
same,Drug metabolism,[21],metabolite_detected
same,AUC,[22],316 ng·h/mL
same,Cmax,[23],234 ng/mL
same,inhibition in vivo at 130 mg/kg,[24],61.7%
